Assay results reported in ChEMBL document CHEMBL1124804, “Substituted vitamin K epoxide analogues. New competitive inhibitors and substrates of vitamin K1 epoxide reductase” (J Med Chem, 1990).

These compounds were tested against T1, Vitamin K epoxide reductase complex subunit 1 (Bos taurus, UniProt Q6B4J2) (assay: Apparent kinetic constant for Vitamin K epoxide reductase).
T1 sequence (Q6B4J2 whole entry): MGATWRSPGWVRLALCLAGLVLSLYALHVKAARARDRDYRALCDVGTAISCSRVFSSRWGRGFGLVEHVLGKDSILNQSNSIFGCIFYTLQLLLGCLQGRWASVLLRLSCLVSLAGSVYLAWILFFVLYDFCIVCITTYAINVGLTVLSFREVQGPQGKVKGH
Method in brief: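 Beef liver microsomes (0.8 mg) as vitamin K1 epoxide reductase source, 0.02% Emulgen 911. Vitamin K1 epoxide varied (10, 12.5, 16.5, 25, 40 μM) with 5 mM DTT, analogue at 0, 20, 40, 60 μM. Double-reciprocal plots built; Ki taken from replots of Km,app against analogue concentration. Also run at 40 μM epoxide with DTT varied 0.33–2.0 mM.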
Compound `CC(C)CCCC(C)CCCC(C)CCCC(C)CC(F)C12OC1(C)C(=O)c1ccccc1C2=O` (stereo not drawn) has a Ki of 100 µM. Work on `C/C(=C\CC12OC1(CCl)C(=O)c1ccccc1C2=O)CCCC(C)CCCC(C)CCCC(C)C` (stereo not drawn) yielded a Ki of 74 µM. `C/C(=C\CC12OC1(CF)C(=O)c1ccccc1C2=O)CCCC(C)CCCC(C)CCCC(C)C` (stereo not drawn) gave a Ki of 17 µM. For `C/C(=C\C(O)C12OC1(C)C(=O)c1ccccc1C2=O)CCCC(C)CCCC(C)CCCC(C)C` (stereo not drawn), the Ki was 43 µM. `C/C(=C\CC12OC1(C=O)C(=O)c1ccccc1C2=O)CCCC(C)CCCC(C)CCCC(C)C` (stereo not drawn) was tested, and the Ki was 26 µM. In the case of `C/C(=C\CC12OC1(C(F)F)C(=O)c1ccccc1C2=O)CCCC(C)CCCC(C)CCCC(C)C` (stereo not drawn), the Ki is reported as 63 µM. `CC(C)CCCC(C)CCCC(C)CCCC(C)CC(O)C12OC1(C)C(=O)c1ccccc1C2=O` (stereo not drawn) gave a Ki of 63 µM. `C/C(=C\CC12OC1(CO)C(=O)c1ccccc1C2=O)CCCC(C)CCCC(C)CCCC(C)C` (stereo not drawn) showed a Ki of 8 µM.
